Data published in ChEMBL document CHEMBL5724801, “EUbOPEN Chemogenomics Library - Multiplex” (2024).
Where “and” joins values, the source holds several entries; their conditions need not be identical. Identical values can stand only once.

What was measured:
[1] = test system: HEK-293T; assay: Multiplex assay against HEK293T; assay type: toxicity, cell-based; details: human
Procedure, shortened: (§1)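 Live cells carried four stains from seeding: Hoechst33342, BioTracker Green Microtubule Cytoskeleton Dye, MitoTracker Red and Annexin V Alexa Fluor 680. They were imaged on a CQ1 microscope at 37°C and 5% CO2 after compound addition. Using CellPathfinder machine-learning gating, cells were split into Hoechst high-intensity objects or normal cells, normal cells into healthy, pyknosed or fragmented nuclei, and pyknosed cells into mitotic or apoptotic; tubulin, mitochondrial-mass and membrane-permeability phenotypes are per cents of healthy-nucleus cells.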

[2] = test system: U2OS; assay: Multiplex assay against U2OS; assay type: toxicity, cell-based; details: human; procedure, shortened: as §1
[3] = 24 h, 1 µM, compound concentration 1 uM
[4] = 24 h, 10 µM, compound concentration 10 uM
[5] = 48 h, 1 µM, compound concentration 1 uM
[6] = 48 h, 10 µM, compound concentration 10 uM
[7] = 12 h, 1 µM, compound concentration 1 uM
[8] = 12 h, 10 µM, compound concentration 10 uM

## CCCCCN1C(=O)C2(COc3cc4c(cc32)OCO4)c2ccccc21 (stereo not drawn)
[1]; [3]
  Population Normal (%): 100% and 99.49%
  Population Tubulin-Different-Phenotype (%): 11.86% and 4.05%
  Total Cell Count: 518 and 197
[1]; [4]
  Population Apoptotic (%): 19.31% and 11.94%
  Population Fragmented Nuclei (%): 1.12% and 2.34%
  Population Hoechst High Intensity Objects (%): 0.22% and 0%
  Population Membrane Permeable-Phenotype (%): 1.34% and 0%
  Population Mitochondria Different-Phenotype (%): 25.5% and 21.21%
  Population Mitotic Cells (%): 80.69% and 88.06%
  Population Normal (%): 99.78% and 100%
  Population Pyknosed Nuclei (%): 32.37% and 78.36%
  Population Tubulin-Different-Phenotype (%): 30.2% and 15.15%
  Total Cell Count: 449 and 171
[1]; [5]
  Population Apoptotic (%): 9.4% and 23.88%
  Population Fragmented Nuclei (%): 2.17% and 2.27%
  Population Healthy Nuclei (%): 88.04% and 75.97%
  Population Hoechst High Intensity Objects (%): 0% and 0.65%
  Population Membrane Permeable-Phenotype (%): 4.37% and 2.99%
  Population Mitochondria Different-Phenotype (%): 13.77% and 12.82%
  Population Mitotic Cells (%): 90.6% and 76.12%
  Population Normal (%): 100% and 99.35%
  Population Pyknosed Nuclei (%): 9.78% and 21.75%
[1]; [6]
  Population Fragmented Nuclei (%): 2.44% and 0.93%
  Population Healthy Nuclei (%): 80.51% and 57.41%
  Population Hoechst High Intensity Objects (%): 0%
  Population Membrane Permeable-Phenotype (%): 5.04% and 0%
  Population Mitochondria Different-Phenotype (%): 42.8% and 31.45%
  Population Mitotic Cells (%): 93.2% and 75.56%
  Population Normal (%): 100%
  Population Pyknosed Nuclei (%): 17.05% and 41.67%
[2]; [7]
  Population Apoptotic (%): 29.41% and 64%
  Population Fragmented Nuclei (%): 1.7% and 1.92%
  Population Healthy Nuclei (%): 87.47% and 82.05%
  Population Hoechst High Intensity Objects (%): 0%
  Population Membrane Permeable-Phenotype (%): 0.49% and 3.91%
  Population Mitochondria Different-Phenotype (%): 0.24% and 7.81%
  Population Mitotic Cells (%): 70.59% and 36%
  Population Normal (%): 100%
  Population Pyknosed Nuclei (%): 10.83% and 16.03%
  Population Tubulin-Different-Phenotype (%): 0.49% and 0%
[2]; [8]
  Population Apoptotic (%): 35.71% and 31.82%
  Population Fragmented Nuclei (%): 1.52% and 0%
  Population Healthy Nuclei (%): 91.37% and 84.93%
  Population Hoechst High Intensity Objects (%): 0%
  Population Membrane Permeable-Phenotype (%): 1.94% and 4.84%
  Population Mitotic Cells (%): 64.29% and 68.18%
  Population Normal (%): 100%
  Population Pyknosed Nuclei (%): 7.11% and 15.07%
  Population Tubulin-Different-Phenotype (%): 2.22% and 2.42%
  Total Cell Count: 394 and 146
[2]; [3]
  Population Apoptotic (%): 41.07% and 40%
  Population Fragmented Nuclei (%): 1.74% and 2.44%
  Population Healthy Nuclei (%): 89.42% and 80.49%
  Population Hoechst High Intensity Objects (%): 0%
  Population Membrane Permeable-Phenotype (%): 0.88% and 2.42%
  Population Mitochondria Different-Phenotype (%): 0% and 7.27%
  Population Mitotic Cells (%): 58.93% and 60%
  Population Normal (%): 100%
  Population Pyknosed Nuclei (%): 8.85% and 17.07%
  Population Tubulin-Different-Phenotype (%): 0.18% and 1.82%
[2]; [4]
  Population Apoptotic (%): 23.33% and 32.14%
  Population Fragmented Nuclei (%): 2.09% and 1.2%
  Population Healthy Nuclei (%): 86.5% and 81.93%
  Population Hoechst High Intensity Objects (%): 0%
  Population Membrane Permeable-Phenotype (%): 1.1% and 8.09%
  Population Mitotic Cells (%): 76.67% and 67.86%
  Population Normal (%): 100%
  Population Pyknosed Nuclei (%): 11.41% and 16.87%
  Population Tubulin-Different-Phenotype (%): 2.42% and 3.68%
[2]; [5]
  Population Apoptotic (%): 40.17% and 47.5%
  Population Fragmented Nuclei (%): 3.56% and 1.97%
  Population Healthy Nuclei (%): 86.74% and 86.8%
  Population Hoechst High Intensity Objects (%): 0%
  Population Membrane Permeable-Phenotype (%): 0.86% and 1.29%
  Population Mitochondria Different-Phenotype (%): 0% and 3.56%
  Population Mitotic Cells (%): 59.83% and 52.5%
  Population Normal (%): 100%
  Population Pyknosed Nuclei (%): 9.69% and 11.24%
  Population Tubulin-Different-Phenotype (%): 0.38% and 0.97%
[2]; [6]
  Population Apoptotic (%): 41.89% and 71.05%
  Population Fragmented Nuclei (%): 2.63% and 1.47%
  Population Healthy Nuclei (%): 89.58% and 84.56%
  Population Hoechst High Intensity Objects (%): 0%
  Population Membrane Permeable-Phenotype (%): 0.71% and 3.91%
  Population Mitotic Cells (%): 58.11% and 28.95%
  Population Normal (%): 100%
  Population Pyknosed Nuclei (%): 7.79% and 13.97%
  Population Tubulin-Different-Phenotype (%): 1.29% and 1.74%
